ChEMBL document CHEMBL4689842, “EUbOPEN Chemogenomics Library wave 1” (2021)

System: HEK-293T
Experiment: Multiplex assay against HEK293T;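 as to Population Tubulin-Different-Phenotype (%): share of the cells with healthy nuclei that show this phenotype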
Format: toxicity, cell-based
Settings: human
Outline: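 Live cells carried four stains from seeding: Hoechst33342, BioTracker Green Microtubule Cytoskeleton Dye, MitoTracker Red and Annexin V Alexa Fluor 680. They were imaged on a CQ1 microscope at 37°C and 5% CO2 after compound addition. Using CellPathfinder machine-learning gating, cells were split into Hoechst high-intensity objects or normal cells, normal cells into healthy, pyknosed or fragmented nuclei, and pyknosed cells into mitotic or apoptotic; tubulin, mitochondrial-mass and membrane-permeability phenotypes are per cents of healthy-nucleus cells.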

[1] = 12 h, 1 µM, compound concentration 1 uM, replicate 1
[2] = 12 h, 1 µM, compound concentration 1 uM, replicate 2
[3] = 12 h, 10 µM, compound concentration 10 uM, replicate 1
[4] = 12 h, 10 µM, compound concentration 10 uM, replicate 2
[5] = 24 h, 1 µM, compound concentration 1 uM, replicate 1
[6] = 24 h, 1 µM, compound concentration 1 uM, replicate 2
[7] = 24 h, 10 µM, compound concentration 10 uM, replicate 1
[8] = 24 h, 10 µM, compound concentration 10 uM, replicate 2
[9] = 48 h, 1 µM, compound concentration 1 uM, replicate 1
[10] = 48 h, 1 µM, compound concentration 1 uM, replicate 2
[11] = 48 h, 10 µM, compound concentration 10 uM, replicate 1
[12] = 48 h, 10 µM, compound concentration 10 uM, replicate 2

Structure (SMILES): CNc1oc(-c2cccc3ccccc23)nc1C#N
- Population Apoptotic (%) [1]: 59%
- Population Fragmented Nuclei (%) [1]: 14%
- Population Healthy Nuclei (%) [1]: 60%
- Population Hoechst High Intensity Objects (%) [1]: 30%
- Population Membrane Permeable-Phenotype (%) [1]: 3%
- Population Mitochondria Different-Phenotype (%) [1]: 62%
- Population Mitotic Cells (%) [1]: 40%
- Population Normal (%) [1]: 69%
- Population Pyknosed Nuclei (%) [1]: 25%
- Population Tubulin-Different-Phenotype (%) [1]: 31%
- Total Cell Count [1]: 276
- Population Apoptotic (%) [2]: 14%
- Population Fragmented Nuclei (%) [2]: 8%
- Population Healthy Nuclei (%) [2]: 61%
- Population Hoechst High Intensity Objects (%) [2]: 11%
- Population Membrane Permeable-Phenotype (%) [2]: 8%
- Population Mitochondria Different-Phenotype (%) [2]: 16%
- Population Mitotic Cells (%) [2]: 85%
- Population Normal (%) [2]: 88%
- Population Pyknosed Nuclei (%) [2]: 29%
- Population Tubulin-Different-Phenotype (%) [2]: 12%
- Total Cell Count [2]: 270
- Population Apoptotic (%) [3]: 41%
- Population Fragmented Nuclei (%) [3]: 83%
- Population Healthy Nuclei (%) [3]: 15%
- Population Hoechst High Intensity Objects (%) [3]: 41%
- Population Membrane Permeable-Phenotype (%) [3]: 0%
- Population Mitochondria Different-Phenotype (%) [3]: 1%
- Population Mitotic Cells (%) [3]: 58%
- Population Normal (%) [3]: 58%
- Population Pyknosed Nuclei (%) [3]: 1%
- Population Tubulin-Different-Phenotype (%) [3]: 0%
- Total Cell Count [3]: 2858
- Population Apoptotic (%) [4]: 25%
- Population Fragmented Nuclei (%) [4]: 86%
- Population Healthy Nuclei (%) [4]: 12%
- Population Hoechst High Intensity Objects (%) [4]: 47%
- Population Membrane Permeable-Phenotype (%) [4]: 4%
- Population Mitochondria Different-Phenotype (%) [4]: 2%
- Population Mitotic Cells (%) [4]: 75%
- Population Normal (%) [4]: 52%
- Population Pyknosed Nuclei (%) [4]: 0%
- Population Tubulin-Different-Phenotype (%) [4]: 1%
- Total Cell Count [4]: 2861
- Population Apoptotic (%) [5]: 38%
- Population Fragmented Nuclei (%) [5]: 17%
- Population Healthy Nuclei (%) [5]: 64%
- Population Hoechst High Intensity Objects (%) [5]: 29%
- Population Membrane Permeable-Phenotype (%) [5]: 6%
- Population Mitochondria Different-Phenotype (%) [5]: 41%
- Population Mitotic Cells (%) [5]: 61%
- Population Normal (%) [5]: 70%
- Population Pyknosed Nuclei (%) [5]: 17%
- Population Tubulin-Different-Phenotype (%) [5]: 25%
- Total Cell Count [5]: 325
- Population Apoptotic (%) [6]: 32%
- Population Fragmented Nuclei (%) [6]: 6%
- Population Healthy Nuclei (%) [6]: 79%
- Population Hoechst High Intensity Objects (%) [6]: 14%
- Population Membrane Permeable-Phenotype (%) [6]: 15%
- Population Mitochondria Different-Phenotype (%) [6]: 8%
- Population Mitotic Cells (%) [6]: 67%
- Population Normal (%) [6]: 85%
- Population Pyknosed Nuclei (%) [6]: 13%
- Population Tubulin-Different-Phenotype (%) [6]: 26%
- Total Cell Count [6]: 316
- Population Apoptotic (%) [7]: 15%
- Population Fragmented Nuclei (%) [7]: 83%
- Population Healthy Nuclei (%) [7]: 15%
- Population Hoechst High Intensity Objects (%) [7]: 40%
- Population Membrane Permeable-Phenotype (%) [7]: 0%
- Population Mitotic Cells (%) [7]: 84%
- Population Normal (%) [7]: 59%
- Population Pyknosed Nuclei (%) [7]: 0%
- Population Tubulin-Different-Phenotype (%) [7]: 0%
- Total Cell Count [7]: 2556
- Population Apoptotic (%) [8]: 13%
- Population Fragmented Nuclei (%) [8]: 88%
- Population Healthy Nuclei (%) [8]: 10%
- Population Hoechst High Intensity Objects (%) [8]: 48%
- Population Membrane Permeable-Phenotype (%) [8]: 4%
- Population Mitochondria Different-Phenotype (%) [8]: 1%
- Population Mitotic Cells (%) [8]: 86%
- Population Normal (%) [8]: 51%
- Population Pyknosed Nuclei (%) [8]: 1%
- Population Tubulin-Different-Phenotype (%) [8]: 3%
- Total Cell Count [8]: 2734
- Population Apoptotic (%) [9]: 39%
- Population Fragmented Nuclei (%) [9]: 14%
- Population Healthy Nuclei (%) [9]: 78%
- Population Hoechst High Intensity Objects (%) [9]: 32%
- Population Membrane Permeable-Phenotype (%) [9]: 2%
- Population Mitochondria Different-Phenotype (%) [9]: 17%
- Population Mitotic Cells (%) [9]: 60%
- Population Normal (%) [9]: 67%
- Population Pyknosed Nuclei (%) [9]: 7%
- Population Tubulin-Different-Phenotype (%) [9]: 17%
- Total Cell Count [9]: 470
- Population Apoptotic (%) [10]: 18%
- Population Fragmented Nuclei (%) [10]: 8%
- Population Healthy Nuclei (%) [10]: 84%
- Population Hoechst High Intensity Objects (%) [10]: 14%
- Population Membrane Permeable-Phenotype (%) [10]: 7%
- Population Mitochondria Different-Phenotype (%) [10]: 3%
- Population Mitotic Cells (%) [10]: 81%
- Population Normal (%) [10]: 85%
- Population Pyknosed Nuclei (%) [10]: 6%
- Population Tubulin-Different-Phenotype (%) [10]: 14%
- Total Cell Count [10]: 536
- Population Apoptotic (%) [11]: 15%
- Population Fragmented Nuclei (%) [11]: 82%
- Population Healthy Nuclei (%) [11]: 16%
- Population Hoechst High Intensity Objects (%) [11]: 43%
- Population Membrane Permeable-Phenotype (%) [11]: 0%
- Population Mitochondria Different-Phenotype (%) [11]: 0%
- Population Mitotic Cells (%) [11]: 85%
- Population Normal (%) [11]: 56%
- Population Pyknosed Nuclei (%) [11]: 1%
- Population Tubulin-Different-Phenotype (%) [11]: 0%
- Total Cell Count [11]: 2084
- Population Apoptotic (%) [12]: 16%
- Population Fragmented Nuclei (%) [12]: 84%
- Population Healthy Nuclei (%) [12]: 14%
- Population Hoechst High Intensity Objects (%) [12]: 52%
- Population Membrane Permeable-Phenotype (%) [12]: 1%
- Population Mitotic Cells (%) [12]: 83%
- Population Normal (%) [12]: 47%
- Population Tubulin-Different-Phenotype (%) [12]: 1%
- Total Cell Count [12]: 2135
